Screening results: PubChem BioAssay, several laboratories
Most compounds without a hit are left out; they make up all but 2.6% or so of the library.
CHT block – human CHT choline transport inhibition | Q9GZV3 | CHT-expressing cells, membrane potential dye, choline response; stronger effect = lower value | B-score at 10 µM | hit rate 0.86% among 310,000 | AID 488975;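 active means B-score over 3 SD under the library average, and starting fluorescence ratio not unusually high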;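 further: choline stimulus applied at its EC90 after an EC20 pre-addition; B-score computed on integrated fluorescence ratio after choline addition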
Target sequence (Q9GZV3 whole entry, looked up): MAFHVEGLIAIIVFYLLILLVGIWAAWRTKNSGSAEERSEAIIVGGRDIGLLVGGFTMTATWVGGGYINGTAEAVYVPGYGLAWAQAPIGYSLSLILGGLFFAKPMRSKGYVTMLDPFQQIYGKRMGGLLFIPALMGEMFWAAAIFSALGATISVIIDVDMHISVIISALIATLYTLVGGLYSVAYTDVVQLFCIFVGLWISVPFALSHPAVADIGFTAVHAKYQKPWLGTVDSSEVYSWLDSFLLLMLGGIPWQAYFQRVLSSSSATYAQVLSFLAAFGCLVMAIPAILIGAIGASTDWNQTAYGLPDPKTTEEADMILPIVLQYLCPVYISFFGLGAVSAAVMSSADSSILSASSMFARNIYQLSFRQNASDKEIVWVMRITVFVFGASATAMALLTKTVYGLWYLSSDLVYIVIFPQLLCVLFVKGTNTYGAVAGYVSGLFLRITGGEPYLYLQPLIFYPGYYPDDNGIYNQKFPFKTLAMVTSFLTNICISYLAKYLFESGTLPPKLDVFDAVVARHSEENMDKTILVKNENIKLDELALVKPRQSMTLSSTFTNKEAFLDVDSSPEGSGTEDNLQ
PolyA inhibitor – blocks polyadenylation in yeast reporter cells; S. cerevisiae SKY197-pL101 polyadenylation reporter, beta-gal luminescence; efflux-impaired pdr1/pdr3 knockout yeast; score 100 = 6 SD above DMSO; activity score, % at 12 µM; hit rate 0.02% among 300,000; AID 1875;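 active means lowest replicate activity score at least 50, where 100 means six control SD above control mean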;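 further: yeast exposed to compound for 9 h at 30 °C; higher score means more reporter readthrough which indicates perturbed polyadenylation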
CHT allo act – human CHT allosteric activation. Q9GZV3. CHT-expressing cells, membrane potential dye, choline EC20; stronger effect = higher value; LV-AA mutant CHT in HEK293 cells. B-score at 10 µM. hit rate 0.49% among 310,000. AID 488977;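 active means initial fluorescence not abnormally high and integrated response B-score, plate-corrected, over 3 SD above library mean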
T cruzi inh – blocks replication of Trypanosoma cruzi. T. cruzi beta-gal in NIH3T3, luminescence, 90 h. inhibition, % (concentration not given with the values). hit rate 1.4% among 300,000;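 active means mean inhibition across valid replicates above about 55%, limit read from the data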;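 further: signal also drops with host cell toxicity which is not excluded here; 0% = plate median of DMSO wells and 100% = zero luminescence signal; higher percent means less beta-gal luminescence so fewer parasites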
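Test system: β-gal T. cruzi (Tulahuen C4) inside NIH/3T3 cells / Quantity: 5,000 cells/well / Measured by: luminescence from GalScreen with 0.05% NP40, read after 60 min / Medium: DMEM plus 2% FBS / Measure: parasite load inhibition, % / Reagent: Tulahuen C4 trypomastigotes, 5000/well / Schedule: co-culture of at least 90 h after 3 h attachment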
CHT act confirm – confirmation of human choline transporter (CHT) activators | shares compounds with CHT allo act | CHT-expressing cells, membrane potential dye fluorescence (FDSS); % of choline EC20–EC90 response window; HEK293 expressing CHT LV-AA mutant; choline added at its EC20 | activation, % at 10 µM | hit rate 91% among 2,500 | AID 504833;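 active means primary screen active, with duplicate mean activation above negative control mean plus 3 SD, cut at about 11% in these data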
HEK293 MP dye – CHT activator counter-screen hit in parental HEK293 cells; shares compounds with CHT allo act; membrane potential dye fluorescence (FDSS); measured after EC20 choline addition; ratio readout change at 10 µM, hits read low; hit rate 62% among 2,500;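 active means duplicate-averaged ratio beyond 3 SD from buffer wells, up or down, though filed actives are nearly all decreases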
Active calls of the source: *; i = inactive; . = no result shown.

SMILES	CHT block	PolyA inhibitor	CHT allo act	T cruzi inh	CHT act confirm	HEK293 MP dye
O=C(Nc1ccccc1N1CCN(C(=O)c2ccccc2)CC1)c1ccc([N+](=O)[O-])o1	.	-39.4	.	39.9	.	.
C[C@]12C=CC(=O)C=C1CC[C@@H]1C2=CC[C@]2(C)[C@@H](C(=O)CN3CCN(c4cc(N5CCCC5)nc(N5CCCC5)n4)CC3)CC[C@@H]12	i	32.4	8.21*	39.9	48.5*	-75.7*
Cc1cccc(N2CC(C(=O)Nc3nnc(SCc4cccnc4)s3)CC2=O)c1 (stereo not given)	i	11.9	i	1.7	.	.
Nc1c(-c2cccc([N+](=O)[O-])c2)nc2ccccn12	i	-4.0	i	-2.5	52.9*	-50.5*
O=C(Cc1ccccc1F)Nc1cc(Cl)ccc1N1CCCC1	i	11.9	i	14.8	.	.
COC(=O)c1ccccc1NC(=O)c1cc[n+](C)cc1	i	-0.3	i	0.6	59.7*	-54.6*
Cc1c(O)c(CN2CCCC2)cc2c3c(c(=O)oc12)CCC3	i	9.7	9.79*	9.2	36.9*	-72.5*
CCOc1ccc(N(C(=O)CNC(=O)c2ccco2)C(C(=O)NC2CCCC2)c2cccnc2)cc1 (stereo not given)	i	-2.0	i	3.2	.	.
Cc1cc2ccccc2n1CCNC(=O)C1CCCC1	i	-1.0	i	11.3	1.9	i
COCCNc1c2c(nc3ccccc13)CCC2	i	-6.1	i	13.3	44.3*	-39.5*
CN(C)S(=O)(=O)c1ccc(Cl)c(C(=O)Nc2cccc3ncccc23)c1	i	6.8	i	-5.1	.	.
Cn1c(CN2CCCCC2)c(C#N)c2ccccc21	i	13.2	i	7.9	.	.
Cn1c(=O)c(=O)n(C)c2cc(N3CCCCC3)c(NS(=O)(=O)c3ccc([N+](=O)[O-])cc3)cc21	i	3.4	10.3*	13.7	51.6*	-47.4*
O=C(C[n+]1cn(C(F)F)c2ccccc21)c1ccc(Br)cc1	i	-46.5	i	-20.7	.	.
O=[N+]([O-])c1ccc(Cl)c(-c2ccc(/C=N/n3cnnc3)o2)c1	i	2.1	i	-13.6	39.1*	-50.8*
c1ccc(-c2nc(N3CCOCC3)c3ccccc3n2)nc1	i	-12.5	10*	-31.1	69.4*	-82.9*
CC(=O)N1CCc2cc(S(=O)(=O)CCC(=O)N(C)Cc3ccco3)ccc21	i	-11.9	i	-15.8	.	.
C=C(C)CNC(=S)N/N=C/c1c(F)cccc1F	i	-8.2	i	-8.3	.	.
O=C(NCC(c1ccco1)N1CCc2ccccc2C1)c1ccc(Cl)cc1 (stereo not given)	i	21.8	i	3.0	10.8*	i
COc1ccc(C(=O)C(C)[n+]2ccc(C)c3ccccc32)cc1[N+](=O)[O-] (stereo not given)	i	2.7	6.53*	47.8	42.6*	-39.8*
O=C(Cc1ccccc1)N/N=C/c1cc(Br)cc(Br)c1O	i	-8.8	i	25.8	.	.
O=C(N/N=C/C=C/c1cccc([N+](=O)[O-])c1)c1ccncc1	i	7.2	7.87*	0.2	13.5*	i
COc1ccc2c3c([nH]c2c1)C1CC2C(CC(O)C(OC)C2CO)CN1CC3 (stereo not given)	i	13.8	i	-3.9	.	.
Cc1noc(C)c1CN1C(=O)c2ccccc2C1=O	i	-5.5	i	-21.0	.	.
CC(=O)NCCOc1nc(N2CCCCC2)nc(N2CCCCC2)n1	i	3.0	i	3.5	.	.
SMILES	CHT block	PolyA inhibitor	CHT allo act	T cruzi inh	CHT act confirm	HEK293 MP dye
COC(=O)c1ccc(CSc2nc3ccccc3c(=O)n2-c2ccccc2)o1	i	-14.5	8.58*	15.1	19.3*	i
FC(F)(F)c1cccc(Cn2c3[n+](c4ccc(C(F)(F)F)cc42)CCCCC3)c1	i	-2.8	i	8.4	.	.
CCn1ccnc1CN(C)Cc1c(C(=O)N2C[C@@H](C)O[C@@H](C)C2)nc2ccc(Cl)cn12	i	-2.7	i	-3.0	.	.
O=C(COC(=O)/C=C/c1ccccc1Cl)NCCNC(=O)COC(=O)/C=C/c1ccccc1Cl	i	-2.9	i	-11.1	.	.
CN(C)C(/C=C/Nc1ccc([N+](=O)[O-])cc1)=C(C#N)C#N	i	5.1	7.08*	1.9	29.9*	-54.8*
COc1ccc(/C=N/N(C)C2=NCCN2)c(OC)c1OC	i	1.7	6.97*	1.7	48.4*	-29.6*
Cc1ccc2cc(C)c(NCCO)nc2c1	i	13.5	8.1*	2.0	31.0*	-52.2*
Cc1c(NC(=S)NC(=O)c2cccc3ccccc23)cccc1C(=O)O	i	13.9	i	-1.8	.	.
COc1cccc(-n2c(SCC(=O)Nc3nc4ccccc4s3)nc3ccccc3c2=O)c1	i	16.5	i	7.8	.	.
CN1CCN(CCCNC(=O)c2cn(C)c3ccc(S(=O)(=O)N(C)C)cc3c2=O)CC1	i	.	6.87*	.	41.3*	-22.7*
COc1cc(OC)c([N+](=O)[O-])cc1/C=N/NC(=O)c1ccncc1	i	-5.0	i	-11.9	37.4*	-38.4*
CCn1c(=O)c([N+](=O)[O-])c(NCCc2ccccc2)c2ccccc21	i	3.7	i	51.1	.	.
Cc1c(OCC(=O)NCCCN2CCCC2=O)ccc2c3c(c(=O)oc12)CCC3	i	-3.4	i	15.7	36.1*	-30.3*
Cc1cc2sc3ccccc3c(=O)c2c(C)c1O	i	17.9	i	-8.8	.	.
Cn1cnc2c1c(=O)n(Cc1cccc(F)c1)c(=O)n2C	i	10.2	i	-6.1	.	.
O=C(NCCCn1ccnc1)c1nc(Cn2cc(Br)cn2)no1	i	-6.0	i	-7.9	.	.
Cc1cc(C)n(CCC(=O)N=Nc2c(O)[nH]c3ccccc23)n1	i	-2.9	i	-0.1	.	.
CCOc1ccc(-c2nnc(-c3ccncc3)o2)cc1OCC	i	3.2	i	-0.6	61.2*	-49.3*
COc1ccc(C)cc1Nc1c2c(nc3ccccc13)CCC2	i	-0.7	6.84*	43.6	35.5*	-27.1*
CCOC(=O)C1(CC2CCCCO2)CCN(Cc2cc(F)ccc2-n2cccn2)CC1 (stereo not given)	i	-0.3	9.41*	-27.5	49.1*	i
CC(C)CCN1C(Nc2ccccc2)=NC[C@@H]1Cc1ccccc1	i	-5.8	6.97*	-1.6	20.9*	i
CCSc1ccc2cc(OC)ccc2[n+]1CC	i	10.3	6.26*	54.7*	40.0*	-54.3*
